Columns and labels:
[1] = molecular target: Phenylethanolamine N-methyltransferase (Homo sapiens, UniProt P11086, D267A); assay: Activity of human PNMT D267A mutant assessed as phenylethanolamine methylation
[2] = molecular target: Phenylethanolamine N-methyltransferase (Homo sapiens, UniProt P11086, D267N); assay: (§1) Activity of human PNMT D267N mutant assessed as phenylethanolamine methylation
Procedure, shortened: (§2)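 C-terminally His6-tagged human PNMT mutants made by site-directed mutagenesis, expressed in E. coli BL21(DE3)-pLysS, and purified by Ni affinity then gel filtration. Steady-state kinetics used 50 mM potassium phosphate pH 8.0 with [3H]-AdoMet and phenylethanolamine, each varied between 0.3 and 3 × Km. Incubation was 30 min at 30 °C, quenched with borate pH 10, extracted into toluene/isoamyl alcohol, and counted by scintillation.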

[3] = molecular target: Phenylethanolamine N-methyltransferase (Homo sapiens, UniProt P11086, K57A); assay: (§3) Activity of human PNMT K57A mutant assessed as phenylethanolamine methylation; procedure, shortened: as §2
[4] = molecular target: T1, Phenylethanolamine N-methyltransferase (Homo sapiens, UniProt P11086); assay: Activity of human wild type PNMT assessed as phenylethanolamine methylation
T1 sequence (P11086 whole entry): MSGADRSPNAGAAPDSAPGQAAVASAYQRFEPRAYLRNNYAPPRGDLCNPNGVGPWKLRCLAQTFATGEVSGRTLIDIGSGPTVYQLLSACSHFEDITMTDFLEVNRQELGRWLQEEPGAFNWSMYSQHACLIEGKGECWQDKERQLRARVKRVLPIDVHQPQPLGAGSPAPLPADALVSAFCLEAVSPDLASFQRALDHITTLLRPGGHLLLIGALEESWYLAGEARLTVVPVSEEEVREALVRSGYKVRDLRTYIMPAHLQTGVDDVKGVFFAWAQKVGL

[5] = molecular target: Phenylethanolamine N-methyltransferase (Homo sapiens, UniProt P11086, V53A); assay: (§4) Activity of human PNMT V53A mutant assessed as phenylethanolamine methylation; procedure, shortened: as §2
[6] = molecular target: Phenylethanolamine N-methyltransferase (Homo sapiens, UniProt P11086, E219A); assay: (§5) Activity of human PNMT E219A mutant assessed as phenylethanolamine methylation; procedure, shortened: as §2
[7] = molecular target: T1, Phenylethanolamine N-methyltransferase; assay: Binding affinity to human free PNMT
[8] = Binding affinity to human PNMT-S-adenosyl-L-methionine complex
[9] = substrate: C[S+](CC[C@H](N)C(=O)[O-])C[C@H]1O[C@@H](n2cnc3c(N)ncnc32)[C@H](O)[C@@H]1O; assay: as §4; procedure, shortened: as §2
[10] = substrate: NCC(O)c1ccc(Cl)c(Cl)c1; assay: as §4; procedure, shortened: as §2
[11] = substrate: C[S+](CC[C@H](N)C(=O)[O-])C[C@H]1O[C@@H](n2cnc3c(N)ncnc32)[C@H](O)[C@@H]1O; details: Homo sapiens
[12] = substrate: NCC(O)c1ccc(Cl)c(Cl)c1; details: Homo sapiens
[13] = substrate: C[S+](CC[C@H](N)C(=O)[O-])C[C@H]1O[C@@H](n2cnc3c(N)ncnc32)[C@H](O)[C@@H]1O; assay: as §3; procedure, shortened: as §2
[14] = substrate: NCC(O)c1ccc(Cl)c(Cl)c1; assay: as §3; procedure, shortened: as §2
[15] = substrate: C[S+](CC[C@H](N)C(=O)[O-])C[C@H]1O[C@@H](n2cnc3c(N)ncnc32)[C@H](O)[C@@H]1O; details: Homo sapiens; remark: listed apart in the source
[16] = substrate: NCC(O)c1ccc(Cl)c(Cl)c1; details: Homo sapiens; remark: listed apart in the source
[17] = substrate: C[S+](CC[C@H](N)C(=O)[O-])C[C@H]1O[C@@H](n2cnc3c(N)ncnc32)[C@H](O)[C@@H]1O; assay: as §1; procedure, shortened: as §2
[18] = substrate: NCC(O)c1ccc(Cl)c(Cl)c1; assay: as §1; procedure, shortened: as §2
[19] = substrate: C[S+](CC[C@H](N)C(=O)[O-])C[C@H]1O[C@@H](n2cnc3c(N)ncnc32)[C@H](O)[C@@H]1O; assay: as §5; procedure, shortened: as §2
[20] = substrate: NCC(O)c1ccc(Cl)c(Cl)c1; assay: as §5; procedure, shortened: as §2

## C[S+](CC[C@H](N)C(=O)[O-])C[C@H]1O[C@@H](n2cnc3c(N)ncnc32)[C@H](O)[C@@H]1O (stereo not given in full) [ADEMETIONINE]
[1]
  Kd: 11 µM
[2]
  Kd: 7.5 µM
[3]
  Kd: 10.7 µM
[4]
  Kd: 4.8 µM
[5]
  Kd: 7.1 µM
[6]
  Kd: 7.5 µM

## CC(N)c1cccc(Cl)c1Cl (stereo not given)
[7]
  Ki: 1.33 µM
[8]
  Ki: 0.072 µM

B1: Phenylethanolamine N-methyltransferase (Homo sapiens), P11086 V53A (protein)
chain: MSGADRSPNAGAAPDSAPGQAAVASAYQRFEPRAYLRNNYAPPRGDLCNPNGAGPWKLRCLAQTFATGEVSGRTLIDIGSGPTVYQLLSACSHFEDITMTDFLEVNRQELGRWLQEEPGAFNWSMYSQHACLIEGKGECWQDKERQLRARVKRVLPIDVHQPQPLGAGSPAPLPADALVSAFCLEAVSPDLASFQRALDHITTLLRPGGHLLLIGALEESWYLAGEARLTVVPVSEEEVREALVRSGYKVRDLRTYIMPAHLQTGVDDVKGVFFAWAQKVGL
[9]
  Km: 9.6 µM
[10]
  Km: 1630 µM

B2: Phenylethanolamine N-methyltransferase (Homo sapiens), P11086 D267A (protein)
chain: MSGADRSPNAGAAPDSAPGQAAVASAYQRFEPRAYLRNNYAPPRGDLCNPNGVGPWKLRCLAQTFATGEVSGRTLIDIGSGPTVYQLLSACSHFEDITMTDFLEVNRQELGRWLQEEPGAFNWSMYSQHACLIEGKGECWQDKERQLRARVKRVLPIDVHQPQPLGAGSPAPLPADALVSAFCLEAVSPDLASFQRALDHITTLLRPGGHLLLIGALEESWYLAGEARLTVVPVSEEEVREALVRSGYKVRDLRTYIMPAHLQTGVADVKGVFFAWAQKVGL
[11]
  Km: 2.4 µM
[12]
  Km: 2050 µM

B3: Phenylethanolamine N-methyltransferase (Homo sapiens), P11086 K57A (protein)
chain: MSGADRSPNAGAAPDSAPGQAAVASAYQRFEPRAYLRNNYAPPRGDLCNPNGVGPWALRCLAQTFATGEVSGRTLIDIGSGPTVYQLLSACSHFEDITMTDFLEVNRQELGRWLQEEPGAFNWSMYSQHACLIEGKGECWQDKERQLRARVKRVLPIDVHQPQPLGAGSPAPLPADALVSAFCLEAVSPDLASFQRALDHITTLLRPGGHLLLIGALEESWYLAGEARLTVVPVSEEEVREALVRSGYKVRDLRTYIMPAHLQTGVDDVKGVFFAWAQKVGL
[13]
  Km: 11.7 µM
[14]
  Km: 1310 µM

B4: Phenylethanolamine N-methyltransferase (Homo sapiens), P11086 (protein)
chain: MSGADRSPNAGAAPDSAPGQAAVASAYQRFEPRAYLRNNYAPPRGDLCNPNGVGPWKLRCLAQTFATGEVSGRTLIDIGSGPTVYQLLSACSHFEDITMTDFLEVNRQELGRWLQEEPGAFNWSMYSQHACLIEGKGECWQDKERQLRARVKRVLPIDVHQPQPLGAGSPAPLPADALVSAFCLEAVSPDLASFQRALDHITTLLRPGGHLLLIGALEESWYLAGEARLTVVPVSEEEVREALVRSGYKVRDLRTYIMPAHLQTGVDDVKGVFFAWAQKVGL
[15]
  Km: 1.2 µM
[16]
  Km: 100 µM

B5: Phenylethanolamine N-methyltransferase (Homo sapiens), P11086 D267N (protein)
chain: MSGADRSPNAGAAPDSAPGQAAVASAYQRFEPRAYLRNNYAPPRGDLCNPNGVGPWKLRCLAQTFATGEVSGRTLIDIGSGPTVYQLLSACSHFEDITMTDFLEVNRQELGRWLQEEPGAFNWSMYSQHACLIEGKGECWQDKERQLRARVKRVLPIDVHQPQPLGAGSPAPLPADALVSAFCLEAVSPDLASFQRALDHITTLLRPGGHLLLIGALEESWYLAGEARLTVVPVSEEEVREALVRSGYKVRDLRTYIMPAHLQTGVNDVKGVFFAWAQKVGL
[17]
  Km: 7.1 µM
[18]
  Km: 1640 µM

B6: Phenylethanolamine N-methyltransferase (Homo sapiens), P11086 E219A (protein)
chain: MSGADRSPNAGAAPDSAPGQAAVASAYQRFEPRAYLRNNYAPPRGDLCNPNGVGPWKLRCLAQTFATGEVSGRTLIDIGSGPTVYQLLSACSHFEDITMTDFLEVNRQELGRWLQEEPGAFNWSMYSQHACLIEGKGECWQDKERQLRARVKRVLPIDVHQPQPLGAGSPAPLPADALVSAFCLEAVSPDLASFQRALDHITTLLRPGGHLLLIGALEASWYLAGEARLTVVPVSEEEVREALVRSGYKVRDLRTYIMPAHLQTGVDDVKGVFFAWAQKVGL
[19]
  Km: 7.1 µM
[20]
  Km: 580 µM
